# According to paper PMC7439261 (ACS Omega, 2020):
# Values joined by “and” are separate entries in the source; they are usually repeats but may differ in a detail not shown here. Identical values can stand only once.
# What was measured:
# [1] = Sulforhodamine cytotoxicity assay, MCF7; assay type: cell-based; conditions: human, MCF7 cells
# Procedure, shortened: (§1)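 Cells were grown in EMEM with 10% FBS, 2 mM L-glutamine, 20 mM HEPES and antibiotics at 37 °C, 5% CO2. Passages were 4–20 for HeLa, MCF7 and Jurkat, and 2–5 for fibroblasts. Seeding per well for 24 h: HeLa 5×10^3, MCF7 and fibroblast 10^4, Jurkat 5×10^4. Test compound (0–200 mg/L, in DMSO) was added for 48 h. Cells were fixed with cold TCA, stained with 0.2% SRB, solubilised in 10 mM Tris and read at 492 nm. Camptothecin was the positive control. Triplicates, three independent experiments.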
# [2] = Sulforhodamine cytotoxicity assay, text summary over four cell lines; assay type: cell-based; conditions: human
# Procedure, shortened: as §1
# [3] = Sulforhodamine cytotoxicity assay, HeLa; assay type: cell-based; conditions: human, HeLa cells
# Procedure, shortened: as §1
# [4] = Sulforhodamine cytotoxicity assay, Jurkat; assay type: cell-based; conditions: human, Jurkat cells
# Procedure, shortened: as §1
# [5] = Sulforhodamine cytotoxicity assay, fibroblast; assay type: cell-based; conditions: human, fibroblast cells derived from human foreskins
# Procedure, shortened: as §1
# [6] = system: H. pylori OX.63; assay: Broth dilution bioassay MIC/MBC, OX.63; assay type: cell-based, Helicobacter pylori; conditions: for MIC: H. pylori OX.63, broth dilution, 48 h; for MBC: OX.63, 72 h
# [7] = system: H. pylori OX.83; assay: Broth dilution bioassay MIC/MBC, OX.83; assay type: cell-based, Helicobacter pylori; conditions: Helicobacter pylori; for MIC: OX.83, 48 h, H. pylori OX.83, broth dilution, 48 h; for MBC: OX.83, 72 h
# [8] = system: H. pylori OX.67; assay: Broth dilution bioassay MIC/MBC, OX.67; assay type: cell-based, Helicobacter pylori; conditions: Helicobacter pylori; for MIC: OX.67, 48 h, H. pylori OX.67, broth dilution, 48 h; for MBC: OX.67, 72 h
# [9] = system: H. pylori OX.22; assay: Broth dilution bioassay MIC/MBC, OX.22; assay type: cell-based; conditions: Helicobacter pylori; for MIC: OX.22, 48 h; for MBC: OX.22, 72 h
# [10] = system: H. pylori ATCC 51932; assay: Broth dilution bioassay MIC/MBC, ATCC 51932; assay type: cell-based; conditions: Helicobacter pylori; for MIC: ATCC51932, 48 h; for MBC: ATCC51932, 72 h
# [11] = system: H. pylori ATCC 43504; assay: Broth dilution bioassay MIC/MBC, ATCC 43504; assay type: cell-based; conditions: Helicobacter pylori; for MIC: ATCC43504, 48 h; for MBC: ATCC43504, 72 h
# [12] = system: test strains of H. pylori; assay: Broth dilution bioassay MIC/MBC, text summary over test strains; assay type: cell-based; conditions: Helicobacter pylori
# [13] = system: H. pylori OX.64; assay: Broth dilution bioassay MIC/MBC, OX.64; assay type: cell-based, Helicobacter pylori; conditions: for MIC: H. pylori OX.64, broth dilution, 48 h; for MBC: OX.64, 72 h
# [14] = system: H. pylori ATCC 43504; assay: Time-killing assay; assay type: cell-based, Helicobacter pylori
# Procedure, shortened: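 H. pylori ATCC 43504 in 10% NBS-supplemented Brucella broth in 96-well plates, by broth microdilution. Inoculum suspension 5×10^6 CFU/mL; DMSO final ≤2.5%. Test compound was used at concentrations from MIC to MBC, alongside an untreated control. Viability was counted by plate colony count at 0, 6, 12, 18, 24, 36 and 48 h.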
# [15] = system: H. pylori ATCC 43504 biofilm formation; assay: Biofilm formation inhibitory assay; assay type: cell-based, Helicobacter pylori; conditions: 48 h
# [16] = system: H. pylori ATCC 43504; assay: Effect on morphology; assay type: cell-based, Helicobacter pylori
# [17] = molecular target: H. pylori ATCC 43504 urease (Helicobacter pylori, UniProt P69996); assay: Urease inhibition, salicylate-hypochlorite method; assay type: biochemical; conditions: for slope ± SE: slope of dose-response curve of percentage of urease inhibition
# Chain of H. pylori ATCC 43504 urease (P69996 whole entry): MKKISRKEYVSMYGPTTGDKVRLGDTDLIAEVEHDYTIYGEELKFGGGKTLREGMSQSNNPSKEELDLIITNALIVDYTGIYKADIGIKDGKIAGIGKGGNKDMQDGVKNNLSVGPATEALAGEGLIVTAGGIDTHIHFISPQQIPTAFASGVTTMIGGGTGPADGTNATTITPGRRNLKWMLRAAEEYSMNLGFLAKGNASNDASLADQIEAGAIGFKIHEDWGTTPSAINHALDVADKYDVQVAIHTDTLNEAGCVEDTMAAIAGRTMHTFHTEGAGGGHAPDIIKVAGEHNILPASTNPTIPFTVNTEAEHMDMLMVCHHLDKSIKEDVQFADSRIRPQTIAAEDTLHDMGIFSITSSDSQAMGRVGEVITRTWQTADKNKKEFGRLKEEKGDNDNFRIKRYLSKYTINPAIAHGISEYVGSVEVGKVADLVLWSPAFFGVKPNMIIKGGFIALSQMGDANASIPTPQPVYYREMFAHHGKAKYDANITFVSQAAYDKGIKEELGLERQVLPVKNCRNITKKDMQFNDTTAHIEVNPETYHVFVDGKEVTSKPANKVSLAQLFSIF
# Chain of H. pylori ATCC 43504 urease (P14916 whole entry partner): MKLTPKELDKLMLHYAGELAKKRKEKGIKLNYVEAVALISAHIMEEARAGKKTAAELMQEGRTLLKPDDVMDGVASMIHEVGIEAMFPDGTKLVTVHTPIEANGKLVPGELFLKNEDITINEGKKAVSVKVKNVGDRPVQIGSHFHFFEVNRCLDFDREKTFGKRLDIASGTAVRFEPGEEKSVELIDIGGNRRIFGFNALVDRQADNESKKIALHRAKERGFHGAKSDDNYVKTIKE
# Procedure, shortened: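 Crude H. pylori ATCC 43504 urease, 0.25 μg (0.04 U), in EDTA–sodium phosphate buffer pH 7.3, was preincubated with test compound at 37 °C for 90 min at 50 rpm. Urea solution (10 mM, as added) was then incubated for 30 min. Ammonia was measured by the salicylate–nitroprusside/alkaline hypochlorite method at 625 nm. Thiourea was the reference inhibitor. IC50 is molar. Triplicates, three independent experiments.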
# [18] = Helicobacter pylori, OX.63, 48 h
# [19] = Helicobacter pylori, OX.64, 48 h
# [20] = 1/2 × MIC (NRG 50 mg/L, MCT 75 mg/L)
SMILES,CC50 at 48 h [1],CC50 at 48 h [2],CC50 at 48 h [3],CC50 at 48 h [4],CC50 at 48 h [5],"MIC [6, 18]",MBC ([6]; Helicobacter pylori),MIC [7],MBC [7],MIC [8],MBC [8],MIC [9],MBC [9],MIC [10],MBC [10],MIC [11],MBC [11],"MIC [13, 19]",MBC ([13]; Helicobacter pylori),conversion to the coccoid form ([16]; 500 mg/L),other results
"CC[C@@]1(O)C(=O)OCc2c1cc1n(c2=O)Cc2cc3ccccc3nc2-1 [camptothecin, reference compound]",0.005 µg/mL,0.005 to 1.57 µg/mL,0.89 µg/mL,0.005 µg/mL,1.57 µg/mL,,,,,,,,,,,,,,,,
Cc1ncc([N+](=O)[O-])n1CCO [metronidazole],,,,,,32 to 64 µg/mL,256 µg/mL,1 µg/mL,2 µg/mL,2 µg/mL,4 µg/mL,32 µg/mL,256 µg/mL,2 µg/mL,4 µg/mL,32 µg/mL,192 µg/mL,16 to 32 µg/mL,256 µg/mL,,MIC [6]: 64 µg/mL; MIC ([12]; 48 h): 24 to 64 µg/mL; MIC [13]: 32 µg/mL
C[C@H]1COc2c(N3CCN(C)CC3)c(F)cc3c(=O)c(C(=O)O)cn1c23 [levofloxacin],,,,,,0.063 µg/mL,0.5 µg/mL,0.75 µg/mL,1.25 µg/mL,0.063 µg/mL,0.25 µg/mL,0.063 µg/mL,0.5 µg/mL,0.125 µg/mL,0.25 µg/mL,0.125 µg/mL,0.25 µg/mL,16 to 32 µg/mL,128 µg/mL,,MIC [12]: 32 µg/mL; MIC [13]: 32 µg/mL
"O=c1c(O)c(-c2cc(O)c(O)c(O)c2)oc2cc(O)cc(O)c12 [MCT, myricetin]",31.7 µg/mL,7.61 to 76.1 µg/mL,36.8 µg/mL,7.61 µg/mL,76.1 µg/mL,150 µg/mL,1250 µg/mL,150 µg/mL,1250 µg/mL,150 µg/mL,1250 µg/mL,150 µg/mL,1250 µg/mL,150 µg/mL,1250 µg/mL,150 µg/mL,1250 µg/mL,150 µg/mL,1250 µg/mL,15%,"reduction of viability ([14]; at the MIC, 24 h): ~2.7 log10; reduction of viability ([14]; eight times the MIC, 36 h): ~4.2 log10; reduction of biofilm formation [15, 20]: 39.5%; conversion to the coccoid form ([16]; 1000 mg/L): 79%; IC50 [17]: 63 µM; concentration of complete inhibition of urease ([17]; Figure 5): 0.402 mM; slope ± SE [17]: 2.26 and 2.26 ± 0.070; MBC [12]: 1250 µg/mL; MIC ([12]; ATCC51932): 150 µg/mL"
"O=c1cc(-c2ccc(O)c(O)c2)oc2cc(O)cc(O)c12 [LUT, luteolin]",8.64 µg/mL,5.12 to 49.8 µg/mL,8.36 µg/mL,5.12 µg/mL,49.8 µg/mL,125 µg/mL,1250 µg/mL,125 µg/mL,1250 µg/mL,125 µg/mL,1250 µg/mL,125 µg/mL,1250 µg/mL,125 µg/mL,1250 µg/mL,125 µg/mL,1250 µg/mL,125 µg/mL,1250 µg/mL,14.7%,"reduction of viability ([14]; four times the MIC, 12 h): ~3 log10; antibiofilm activity ([15]; at test concentrations (sub-MICs)): did not show antibiofilm activity; conversion to the coccoid form ([16]; 1000 mg/L): 87.5%; IC50 [17]: 402 µM; slope ± SE [17]: 2.16 ± 0.080; MBC [12]: 1250 µg/mL; MIC ([12]; ATCC51932): 125 µg/mL"
"O=C1C[C@@H](c2ccc(O)cc2)Oc2cc(O)cc(O)c21 [NRG, naringenin]",93.7 µg/mL,46.6 to 133 µg/mL,65.2 µg/mL,46.6 µg/mL,133 µg/mL,100 µg/mL,1000 µg/mL,100 µg/mL,1000 µg/mL,100 µg/mL,1000 µg/mL,100 µg/mL,1000 µg/mL,100 µg/mL,1000 µg/mL,100 µg/mL,1000 µg/mL,100 µg/mL,1000 µg/mL,16.5%,"reduction of viability ([14]; at the MIC, 48 h): ~1 log10; reduction of viability ([14]; five times the MIC, 24 h): ~2.5 log10; reduction of viability ([14]; five times the MIC, 36 h): ~4 log10; reduction of biofilm formation [15, 20]: 85.9%; reduction of biofilm formation ([15]; 1/4 × MIC (NRG 25 mg/L)): 52.7%; conversion to the coccoid form ([16]; 1000 mg/L): 95%; IC50 [17]: 575 µM; slope ± SE [17]: 1.38 ± 0.045; MIC ([12]; ATCC51932): 100 µg/mL"
